From ChEMBL document CHEMBL4020704, “Metabolite diversification by cultivation of the endophytic fungus Dothideomycete sp. in halogen containing media: Cultivation of terrestrial fungus in seawater” (Bioorg Med Chem, 2017)
In brackets after ≈: the same amount, converted by molar mass. Activity calls are given as the source filed them. The calls are words filed in the database; no cut-off is given here.

Each molecule was assayed on MOLT-3 (assay: Cytotoxic activity against human MOLT3 cells by XTT assay). Settings: not given.
Type: functional, cell-based
In short: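 Non-adherent MOLT-3 leukemia cells, viability read by XTT assay. Etoposide served as reference drug. IC50 determined.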
`C/C(=C\C=C\[C@H](O)[C@H](C)O)[C@H](O)[C@H](C)C(=O)O[C@H]1C[C@H](C)C[C@@H]2C=C[C@H](C)[C@](C)(C(=O)[C@H](O)CO)[C@@H]12` was tested, and the Activity was “inactive”. `CC1=CC2=C(C[C@H](C)C3=CC(=O)CC(C)O3)C(=O)[C@](C)(O)[C@@H](O)C2=CO1` (some centres not stated) was tested, and the Activity was “inactive”. With `COc1cc([C@@H]2c3cc4c(cc3[C@@H](O[C@@H]3O[C@@H]5CO[C@@H](C)O[C@H]5[C@H](O)[C@H]3O)[C@H]3COC(=O)[C@H]23)OCO4)cc(OC)c1O` [ETOPOSIDE] the IC50 was 0.04 µg/mL (≈ 0.068 µM). For `CO[C@@H](/C=C/C=C(\C)[C@H](O)[C@H](C)C(=O)O[C@H]1C[C@H](C)C[C@@H]2C=C[C@H](C)[C@](C)(C(=O)[C@H](O)CO)[C@@H]12)[C@H](C)O`, the Activity was “inactive”.

What follows are molecules tested on HuCC-A1 (assay: Cytotoxic activity against human HuCCa1 cells by MTT assay). Settings: not given.
Type: functional, cell-based
In short: (§1)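 Adherent cancer cell lines, viability read by MTT assay. Doxorubicin served as reference drug for A549, HepG2 and HuCCA-1, and etoposide also for HepG2. IC50 determined.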
With `C/C(=C\C=C\[C@H](O)[C@H](C)O)[C@H](O)[C@H](C)C(=O)O[C@H]1C[C@H](C)C[C@@H]2C=C[C@H](C)[C@](C)(C(=O)[C@H](O)CO)[C@@H]12` the Activity was “inactive”. For `CC1=CC2=C(C[C@H](C)C3=CC(=O)CC(C)O3)C(=O)[C@](C)(O)[C@@H](O)C2=CO1` (some centres not stated), the Activity was “inactive”. For `CO[C@@H](/C=C/C=C(\C)[C@H](O)[C@H](C)C(=O)O[C@H]1C[C@H](C)C[C@@H]2C=C[C@H](C)[C@](C)(C(=O)[C@H](O)CO)[C@@H]12)[C@H](C)O`, the Activity was “inactive”. `COc1cccc2c1C(=O)c1c(O)c3c(c(O)c1C2=O)C[C@@](O)(C(=O)CO)C[C@@H]3O[C@H]1C[C@H](N)[C@H](O)[C@H](C)O1` [DOXORUBICIN] showed an IC50 of 0.33 µg/mL (≈ 0.607 µM).

The molecules below were run on Escherichia coli (assay: Antibacterial activity against Escherichia coli after 20 hrs by broth microdilution method). Settings: not given.
Type: functional
In short: (§2)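 Compounds dissolved in DMSO and two-fold serially diluted in 96-well plates, with final DMSO ≤0.5% (v/v). Inocula prepared in normal saline and adjusted to 0.5 McFarland turbidity. Plates incubated at 36 °C for 20 h, then absorbance read at 600 nm. MIC taken as the lowest concentration inhibiting growth.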
For `C/C(=C\C=C\[C@H](O)[C@H](C)O)[C@H](O)[C@H](C)C(=O)O[C@H]1C[C@H](C)C[C@@H]2C=C[C@H](C)[C@](C)(C(=O)[C@H](O)CO)[C@@H]12`, the Activity was “inactive”. With `CC1=CC2=C(C[C@H](C)C3=CC(=O)CC(C)O3)C(=O)[C@](C)(O)[C@@H](O)C2=CO1` (some centres not stated) the Activity was “inactive”. For `CO[C@@H](/C=C/C=C(\C)[C@H](O)[C@H](C)C(=O)O[C@H]1C[C@H](C)C[C@@H]2C=C[C@H](C)[C@](C)(C(=O)[C@H](O)CO)[C@@H]12)[C@H](C)O`, the Activity was “inactive”.

Each molecule was assayed on Enterococcus faecalis (assay: Antibacterial activity against Enterococcus faecalis after 20 hrs by broth microdilution method). Settings: not given.
Type: functional
In short: as §2
In the case of `C/C(=C\C=C\[C@H](O)[C@H](C)O)[C@H](O)[C@H](C)C(=O)O[C@H]1C[C@H](C)C[C@@H]2C=C[C@H](C)[C@](C)(C(=O)[C@H](O)CO)[C@@H]12`, the Activity is reported as “inactive”. In the case of `CC1=CC2=C(C[C@H](C)C3=CC(=O)CC(C)O3)C(=O)[C@](C)(O)[C@@H](O)C2=CO1` (some centres not stated), the Activity is reported as “inactive”. For `CO[C@@H](/C=C/C=C(\C)[C@H](O)[C@H](C)C(=O)O[C@H]1C[C@H](C)C[C@@H]2C=C[C@H](C)[C@](C)(C(=O)[C@H](O)CO)[C@@H]12)[C@H](C)O`, the Activity was “inactive”.

Each molecule was assayed on Shigella flexneri (assay: Antibacterial activity against Shigella flexneri after 20 hrs by broth microdilution method). Settings: not given.
Type: functional
In short: as §2
With `C/C(=C\C=C\[C@H](O)[C@H](C)O)[C@H](O)[C@H](C)C(=O)O[C@H]1C[C@H](C)C[C@@H]2C=C[C@H](C)[C@](C)(C(=O)[C@H](O)CO)[C@@H]12` the Activity was “inactive”. In the case of `CC1=CC2=C(C[C@H](C)C3=CC(=O)CC(C)O3)C(=O)[C@](C)(O)[C@@H](O)C2=CO1` (some centres not stated), the Activity is reported as “inactive”. With `CO[C@@H](/C=C/C=C(\C)[C@H](O)[C@H](C)C(=O)O[C@H]1C[C@H](C)C[C@@H]2C=C[C@H](C)[C@](C)(C(=O)[C@H](O)CO)[C@@H]12)[C@H](C)O` the Activity was “inactive”.

The molecules below were run on Staphylococcus epidermidis (assay: Antibacterial activity against Staphylococcus epidermidis after 20 hrs by broth microdilution method). Settings: not given.
Type: functional
In short: as §2
Work on `CN(C)[C@@H]1C(O)=C(C(N)=O)C(=O)[C@@]2(O)C(O)=C3C(=O)c4c(O)cccc4[C@@](C)(O)[C@H]3C[C@@H]12` [TETRACYCLINE] yielded an MIC of 1.56 µg/mL (≈ 3.51 µM). In the case of `C/C(=C\C=C\[C@H](O)[C@H](C)O)[C@H](O)[C@H](C)C(=O)O[C@H]1C[C@H](C)C[C@@H]2C=C[C@H](C)[C@](C)(C(=O)[C@H](O)CO)[C@@H]12`, the Activity is reported as “inactive”. For `CC1=CC2=C(C[C@H](C)C3=CC(=O)CC(C)O3)C(=O)[C@](C)(O)[C@@H](O)C2=CO1` (some centres not stated), the Activity was “inactive”. `CO[C@@H](/C=C/C=C(\C)[C@H](O)[C@H](C)C(=O)O[C@H]1C[C@H](C)C[C@@H]2C=C[C@H](C)[C@](C)(C(=O)[C@H](O)CO)[C@@H]12)[C@H](C)O` was tested, and the Activity was “inactive”. `O=C(N[C@H](CO)[C@H](O)c1ccc([N+](=O)[O-])cc1)C(Cl)Cl` [CHLORAMPHENICOL] gave an MIC of 0.78 µg/mL (≈ 2.41 µM).

The molecules below were run on Staphylococcus aureus (assay: Antibacterial activity against Staphylococcus aureus after 20 hrs by broth microdilution method). Settings: not given.
Type: functional
In short: as §2
In the case of `CN(C)[C@@H]1C(O)=C(C(N)=O)C(=O)[C@@]2(O)C(O)=C3C(=O)c4c(O)cccc4[C@@](C)(O)[C@H]3C[C@@H]12` [TETRACYCLINE], the MIC is reported as 0.78 µg/mL (≈ 1.76 µM). `C/C(=C\C=C\[C@H](O)[C@H](C)O)[C@H](O)[C@H](C)C(=O)O[C@H]1C[C@H](C)C[C@@H]2C=C[C@H](C)[C@](C)(C(=O)[C@H](O)CO)[C@@H]12` was tested, and the Activity was “inactive”. For `CC1=CC2=C(C[C@H](C)C3=CC(=O)CC(C)O3)C(=O)[C@](C)(O)[C@@H](O)C2=CO1` (some centres not stated), the Activity was “inactive”. For `CO[C@@H](/C=C/C=C(\C)[C@H](O)[C@H](C)C(=O)O[C@H]1C[C@H](C)C[C@@H]2C=C[C@H](C)[C@](C)(C(=O)[C@H](O)CO)[C@@H]12)[C@H](C)O`, the Activity was “inactive”. `O=C(N[C@H](CO)[C@H](O)c1ccc([N+](=O)[O-])cc1)C(Cl)Cl` [CHLORAMPHENICOL] showed an MIC of 0.78 µg/mL (≈ 2.41 µM).

The molecules below were run on Pseudomonas aeruginosa (assay: Antibacterial activity against Pseudomonas aeruginosa after 20 hrs by broth microdilution method). Settings: not given.
Type: functional
In short: as §2
With `C/C(=C\C=C\[C@H](O)[C@H](C)O)[C@H](O)[C@H](C)C(=O)O[C@H]1C[C@H](C)C[C@@H]2C=C[C@H](C)[C@](C)(C(=O)[C@H](O)CO)[C@@H]12` the Activity was “inactive”. In the case of `CC1=CC2=C(C[C@H](C)C3=CC(=O)CC(C)O3)C(=O)[C@](C)(O)[C@@H](O)C2=CO1` (some centres not stated), the Activity is reported as “inactive”. For `CO[C@@H](/C=C/C=C(\C)[C@H](O)[C@H](C)C(=O)O[C@H]1C[C@H](C)C[C@@H]2C=C[C@H](C)[C@](C)(C(=O)[C@H](O)CO)[C@@H]12)[C@H](C)O`, the Activity was “inactive”.

The molecules below were run on Bacillus cereus (assay: Antibacterial activity against Bacillus cereus after 20 hrs by broth microdilution method). Settings: not given.
Type: functional
In short: as §2
For `CN(C)[C@@H]1C(O)=C(C(N)=O)C(=O)[C@@]2(O)C(O)=C3C(=O)c4c(O)cccc4[C@@](C)(O)[C@H]3C[C@@H]12` [TETRACYCLINE], the MIC was 6.25 µg/mL (≈ 14.1 µM). `C/C(=C\C=C\[C@H](O)[C@H](C)O)[C@H](O)[C@H](C)C(=O)O[C@H]1C[C@H](C)C[C@@H]2C=C[C@H](C)[C@](C)(C(=O)[C@H](O)CO)[C@@H]12` was tested, and the Activity was “inactive”. With `CC1=CC2=C(C[C@H](C)C3=CC(=O)CC(C)O3)C(=O)[C@](C)(O)[C@@H](O)C2=CO1` (some centres not stated) the Activity was “inactive”. With `CO[C@@H](/C=C/C=C(\C)[C@H](O)[C@H](C)C(=O)O[C@H]1C[C@H](C)C[C@@H]2C=C[C@H](C)[C@](C)(C(=O)[C@H](O)CO)[C@@H]12)[C@H](C)O` the Activity was “inactive”. Molecule `O=C(N[C@H](CO)[C@H](O)c1ccc([N+](=O)[O-])cc1)C(Cl)Cl` [CHLORAMPHENICOL] has an MIC of 0.78 µg/mL (≈ 2.41 µM).

The molecules below were run on Salmonella typhimurium (assay: Antibacterial activity against Salmonella typhimurium after 20 hrs by broth microdilution method). Settings: Salmonella enterica subsp. enterica serovar Typhimurium.
Type: functional
In short: as §2
With `C/C(=C\C=C\[C@H](O)[C@H](C)O)[C@H](O)[C@H](C)C(=O)O[C@H]1C[C@H](C)C[C@@H]2C=C[C@H](C)[C@](C)(C(=O)[C@H](O)CO)[C@@H]12` the Activity was “inactive”. For `CC1=CC2=C(C[C@H](C)C3=CC(=O)CC(C)O3)C(=O)[C@](C)(O)[C@@H](O)C2=CO1` (some centres not stated), the Activity was “inactive”. With `CO[C@@H](/C=C/C=C(\C)[C@H](O)[C@H](C)C(=O)O[C@H]1C[C@H](C)C[C@@H]2C=C[C@H](C)[C@](C)(C(=O)[C@H](O)CO)[C@@H]12)[C@H](C)O` the Activity was “inactive”.

The molecules below were run on HepG2 (assay: Cytotoxic activity against human HepG2 cells by MTT assay). Settings: not given.
Type: functional, cell-based
In short: as §1
In the case of `C/C(=C\C=C\[C@H](O)[C@H](C)O)[C@H](O)[C@H](C)C(=O)O[C@H]1C[C@H](C)C[C@@H]2C=C[C@H](C)[C@](C)(C(=O)[C@H](O)CO)[C@@H]12`, the Activity is reported as “inactive”. In the case of `CC1=CC2=C(C[C@H](C)C3=CC(=O)CC(C)O3)C(=O)[C@](C)(O)[C@@H](O)C2=CO1` (some centres not stated), the Activity is reported as “inactive”. Molecule `COc1cc([C@@H]2c3cc4c(cc3[C@@H](O[C@@H]3O[C@@H]5CO[C@@H](C)O[C@H]5[C@H](O)[C@H]3O)[C@H]3COC(=O)[C@H]23)OCO4)cc(OC)c1O` [ETOPOSIDE] has an IC50 of 24.3 µg/mL (≈ 41.3 µM). `CO[C@@H](/C=C/C=C(\C)[C@H](O)[C@H](C)C(=O)O[C@H]1C[C@H](C)C[C@@H]2C=C[C@H](C)[C@](C)(C(=O)[C@H](O)CO)[C@@H]12)[C@H](C)O` was tested, and the Activity was “inactive”.
